167 variants from the RNAGym collection of RNA variant scans (doi:10.1101/gad.245936.114) can be followed below.

This sample holds only a part of the variants without activity. Where only a bound is given, the exact number is not on record here.

B1: tRNA (parent)
chain: CUCUCGGUAGCCAAGUUGGUUUAAGGCGCAAGACUUUAAUUUAUCACUACGAAAUCUUGAGAUCGGGCGUUCGACUCGCCCCCGGGAGAUUUUUUCCUCGAGCAA

The data set covers variants of B1. In words: nonsense suppression (GFP-seq) (ratio to wild type); higher = more function; SUP4oc tRNA, yeast GFP reporter sort-seq. The essentials: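 To measure nonsense suppression, tRNA variants from a library carrying ~3% random mutations were integrated into the yeast genome alongside RFP and a GFP ochre reporter under galactose control. Growth took place in raffinose/galactose medium supplemented with 80 mg/L adenine, followed by sorting into GFP/RFP bins and Illumina sequencing of each bin (phred ≥30). For each variant with ≥100 reads and ≥30 cells, the bin median GFP/RFP values were weighted by its estimated cell share per bin and referenced to the unmutated parent tRNA.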
U57A G66A G78C C82A: the nonsense suppression is no more than 0.026.

G61A A62C: the nonsense suppression was found to be 0.0863.

With G61A A62U, the nonsense suppression came to 0.311.

With A60C G66C, the nonsense suppression is no more than 0.026.

For the variant C56A G69A, the nonsense suppression is no more than 0.026.

Consider U58A A74G G88A, for which the nonsense suppression was no more than 0.026.

For the variant A60U U63G, the nonsense suppression came out at 0.789.

With G61A G84C, the nonsense suppression is 0.0752.

G59C A60C U71G G78A: the nonsense suppression was no more than 0.026.

On to A60G G69A, for which the nonsense suppression was found to be 0.0526.

In the case of A60G C81U, the nonsense suppression came out at 0.0488.

On to C34U A60C C72A, for which the nonsense suppression was no more than 0.026.

For the variant G59U G88A, the nonsense suppression is no more than 0.026.

With A60U G73A, the nonsense suppression amounted to 0.222.

In the case of U57C U58A A62C, the nonsense suppression is no more than 0.026.

Consider G61A A62U G84U, for which the nonsense suppression was no more than 0.026.

A54U G85U: the nonsense suppression is 1.01.

For A54U G85C, the nonsense suppression worked out at 0.208.

In the case of C56G U58C G66C U70C, the nonsense suppression was no more than 0.026.

As for A54C U76C, the nonsense suppression is 0.232.

With A60C G85C, the nonsense suppression turned out to be 0.0595.

As for A54C G67U, the nonsense suppression was no more than 0.026.

For G61A C75U, the nonsense suppression stood at 0.923.

In the case of G61A C75A, the nonsense suppression came out at 0.842.

For U55G U63G U71C G88A, the nonsense suppression was no more than 0.026.

As to A54C G78A, the nonsense suppression amounted to 0.107.

As for C34G G86U, the nonsense suppression is no more than 0.026.

Take G59U U63C: the nonsense suppression is 0.868.

C34U A54C C56G G73A G88C: the nonsense suppression was no more than 0.026.

Regarding A60G A74G, the nonsense suppression was found to be 0.0684.

On to A60G A74C, for which the nonsense suppression was 0.0318.

As for U58C G73A, the nonsense suppression turned out to be 0.0472.

With C34U A60G, the nonsense suppression was determined as 0.0428.

With A60C A74G, the nonsense suppression stood at 0.0424.

Regarding U55C C77A, the nonsense suppression was determined as 0.0479.

For U55A A60C C75U G78C C79G A89G, the nonsense suppression was no more than 0.026.

For U35C U63G, the nonsense suppression is 0.0352.

As for U57A C81G A89G, the nonsense suppression is no more than 0.026.

A54G G67C: the nonsense suppression is no more than 0.026.

As to A54U C64U, the nonsense suppression turned out to be 0.0513.

Regarding U55C A87C, the nonsense suppression came to 0.0719.

For the variant U58G G85A, the nonsense suppression came out at 0.0573.

On to U35G G85U, for which the nonsense suppression is no more than 0.026.

Take G61A: the nonsense suppression was found to be 0.853.

For the variant G61C, the nonsense suppression was 1.14.

Take U35C U70A: the nonsense suppression was no more than 0.026.

Take U58C G61A: the nonsense suppression stood at 0.0586.

Turning to U58C G61C, the nonsense suppression worked out at 0.0324.

Consider A54C C68G, for which the nonsense suppression was no more than 0.026.

On to C34G G78C, for which the nonsense suppression was no more than 0.026.

For G61A C83A, the nonsense suppression was found to be 0.0363.

Consider A60G U63A, for which the nonsense suppression turned out to be 0.163.

Take U58C A60C: the nonsense suppression turned out to be 0.0568.

As to U55C G86A, the nonsense suppression came out at 0.0315.

Regarding U55C G86C, the nonsense suppression was found to be 0.164.

Regarding U57C G61A, the nonsense suppression amounted to 0.0312.

As to G59A G66C, the nonsense suppression is no more than 0.026.

Turning to U35G C56A G61U U63A, the nonsense suppression is no more than 0.026.

Consider U58A G59A U63A G69C U70G, for which the nonsense suppression is no more than 0.026.

In the case of A54C G73C, the nonsense suppression was 0.0591.

Consider C34U G61C, for which the nonsense suppression came to 0.0481.

Regarding C34U G61A, the nonsense suppression was 0.0297.

On to U57A G67U U76C, for which the nonsense suppression was no more than 0.026.

G61C C72G: the nonsense suppression was determined as 0.0291.

U55C C79G: the nonsense suppression stood at 0.035.

Turning to U55C C79U, the nonsense suppression stood at 0.183.

For U57C C81U G84U, the nonsense suppression was no more than 0.026.

As to A60U U76C, the nonsense suppression was found to be 1.05.

On to U57G G85C, for which the nonsense suppression is no more than 0.026.

For the variant A54C U71G, the nonsense suppression is no more than 0.026.

A54C U71C: the nonsense suppression came to 0.0406.

In the case of U55C U57C, the nonsense suppression was determined as 0.026.

For C34G U71G, the nonsense suppression is no more than 0.026.

Consider G61C A87G, for which the nonsense suppression worked out at 0.247.

G61C A87C: the nonsense suppression came to 0.0361.

With G61C A87U, the nonsense suppression came to 0.3.

Take U55C U63C: the nonsense suppression came to 0.156.

As to U55C U63G, the nonsense suppression is no more than 0.026.

For U55C U63A, the nonsense suppression came out at 0.244.

Turning to U57C A60U, the nonsense suppression came to 0.0266.

On to A60G G85A, for which the nonsense suppression amounted to 1.16.

A60G G85C: the nonsense suppression turned out to be 0.119.

For the variant A60G G85U, the nonsense suppression turned out to be 0.138.

Consider U35A G73U G84C, for which the nonsense suppression is no more than 0.026.

As for U58G G85U G86U, the nonsense suppression is no more than 0.026.

Take U57A A60C: the nonsense suppression was found to be 0.0859.

Take A60G G78A: the nonsense suppression turned out to be 0.0542.

A60G G78U: the nonsense suppression came out at 0.0498.

Consider A60C C79U, for which the nonsense suppression worked out at 0.14.

C56U: the nonsense suppression was 0.15.

Regarding A60G G73C, the nonsense suppression is no more than 0.026.

Take U55C C83G: the nonsense suppression is 0.0314.

Consider C34G C81A, for which the nonsense suppression was no more than 0.026.

On to U57A G78C, for which the nonsense suppression was no more than 0.026.

On to U58C G61U U63C, for which the nonsense suppression is no more than 0.026.

As for U55A A74C G88A, the nonsense suppression is no more than 0.026.

Consider A60G C75A, for which the nonsense suppression was determined as 0.976.

Take G61C A89C: the nonsense suppression was no more than 0.026.

Consider U58G G66U C75A, for which the nonsense suppression was no more than 0.026.

Regarding A54C C81U, the nonsense suppression was determined as 0.21.

C34U A74C C79A: the nonsense suppression was no more than 0.026.

For the variant C56G U58C G66C, the nonsense suppression is no more than 0.026.

Regarding G61A C72U, the nonsense suppression turned out to be 0.0666.

As to G61A C72A, the nonsense suppression turned out to be 0.0325.

For the variant G61A C80U, the nonsense suppression is 0.232.

Consider U57A C82A, for which the nonsense suppression was no more than 0.026.

Take U55C G66A: the nonsense suppression was determined as 0.0631.

As for G59A G61A U71G G78U, the nonsense suppression is no more than 0.026.

As for A54C A60U, the nonsense suppression amounted to 1.09.

For the variant A54C A60G, the nonsense suppression was determined as 0.0773.

As to A60G U71C, the nonsense suppression came out at 0.0362.

As for U55A U76A G86A, the nonsense suppression was no more than 0.026.

On to C56U A87G, for which the nonsense suppression was no more than 0.026.

Regarding U35C C77A G85C, the nonsense suppression was no more than 0.026.

U55C U63A C75G: the nonsense suppression was 0.0265.

As for A60U C81U, the nonsense suppression was 0.818.

On to C34U U35G U57C G61A C82U, for which the nonsense suppression was no more than 0.026.

Take U57A U76A: the nonsense suppression is no more than 0.026.

Take A54G C79U: the nonsense suppression is 0.0263.

Turning to A60G A89U, the nonsense suppression came to 0.0291.

Turning to U58G G66C C80G, the nonsense suppression was determined as 0.0324.

Regarding U55C G88C, the nonsense suppression is 0.0568.

For G61A G66C, the nonsense suppression is no more than 0.026.

Take U55C U58A G67U: the nonsense suppression was no more than 0.026.

Regarding C56G G78C, the nonsense suppression was no more than 0.026.

On to G61A G73A, for which the nonsense suppression stood at 0.202.

Regarding G59C A87U, the nonsense suppression was no more than 0.026.

Consider A54G G73A, for which the nonsense suppression was found to be 0.122.

For U57C G66U C81A, the nonsense suppression is no more than 0.026.

G61A G85U: the nonsense suppression came out at 0.429.

Turning to U35G G59U A60G, the nonsense suppression is no more than 0.026.

Regarding U58G G59A C80U G86U, the nonsense suppression was no more than 0.026.

Turning to C56A G65C, the nonsense suppression is no more than 0.026.

As to U57C A87G, the nonsense suppression is 0.0399.

For the variant A54U A60U, the nonsense suppression is 0.965.

Consider A54U A60C, for which the nonsense suppression stood at 0.279.

With U58C G69A, the nonsense suppression was no more than 0.026.

With A60C A62C A87G, the nonsense suppression is no more than 0.026.

On to A60G G86U, for which the nonsense suppression was found to be 0.0427.

U57G G78A: the nonsense suppression amounted to 0.0374.

A60G G84A: the nonsense suppression came to 0.269.

For G61A C68U G69A G73A, the nonsense suppression was no more than 0.026.

G61A G65C G69A C80U: the nonsense suppression is no more than 0.026.

As for A60U, the nonsense suppression stood at 0.984.

Regarding A60G, the nonsense suppression is 1.14.

Regarding A60C, the nonsense suppression was 0.489.

On to C34A U63A C82G, for which the nonsense suppression was no more than 0.026.

On to A54U U76C, for which the nonsense suppression came out at 1.08.

U57A G61A: the nonsense suppression was 0.0464.

As for G61A G78U, the nonsense suppression turned out to be 0.0402.

For A60U U70C U76C, the nonsense suppression is no more than 0.026.

Take U58A G61A: the nonsense suppression stood at 0.0532.

Consider U35C G61A, for which the nonsense suppression amounted to 0.0378.

With C34U G59U, the nonsense suppression was no more than 0.026.

A54G U71A: the nonsense suppression is no more than 0.026.

Turning to G61A C64G, the nonsense suppression was determined as 0.0404.

Turning to C34G G61C, the nonsense suppression was no more than 0.026.

On to C34G G61A, for which the nonsense suppression was found to be 0.0334.

On to A54C G61A, for which the nonsense suppression worked out at 0.334.

For A54C G61C, the nonsense suppression stood at 0.216.

In the case of U55C A74G, the nonsense suppression stood at 0.144.

As to U58C U63C, the nonsense suppression stood at 0.144.

U57A G85U: the nonsense suppression was 0.0736.

In the case of U57A G85A, the nonsense suppression was 0.165.

Consider A54U U63G, for which the nonsense suppression amounted to 0.659.

For the variant A54U U63A, the nonsense suppression was found to be 0.864.

A54U U63C: the nonsense suppression stood at 0.798.
